# Test results reported in PMC4398643 (Analytical biochemistry, 2015).
# Target: T1, 15-LOX-2 (Homo sapiens, UniProt O15296)
# T1 sequence (O15296 1-676): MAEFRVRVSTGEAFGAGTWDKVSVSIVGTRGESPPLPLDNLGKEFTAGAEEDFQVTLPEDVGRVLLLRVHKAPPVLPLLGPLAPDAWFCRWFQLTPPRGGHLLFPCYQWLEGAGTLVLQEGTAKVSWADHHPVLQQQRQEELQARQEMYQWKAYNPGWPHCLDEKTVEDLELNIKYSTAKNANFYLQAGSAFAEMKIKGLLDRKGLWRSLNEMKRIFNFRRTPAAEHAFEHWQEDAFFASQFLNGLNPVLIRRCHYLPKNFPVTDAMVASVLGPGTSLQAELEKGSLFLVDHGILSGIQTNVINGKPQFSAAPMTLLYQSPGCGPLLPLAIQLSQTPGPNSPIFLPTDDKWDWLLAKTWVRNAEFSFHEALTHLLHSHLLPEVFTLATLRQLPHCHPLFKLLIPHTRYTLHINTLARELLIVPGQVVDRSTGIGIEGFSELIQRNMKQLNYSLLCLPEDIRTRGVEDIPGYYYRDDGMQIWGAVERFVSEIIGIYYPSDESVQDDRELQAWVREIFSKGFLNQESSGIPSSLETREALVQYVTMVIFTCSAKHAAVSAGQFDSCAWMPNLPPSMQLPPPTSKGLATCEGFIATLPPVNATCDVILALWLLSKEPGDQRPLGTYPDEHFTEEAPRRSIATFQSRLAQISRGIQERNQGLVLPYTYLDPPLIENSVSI
# Assay: 96-well allosteric effector assay
# Assay type: biochemical
# Conditions: for AA/GLA ratio (15-HETE/13-HOTrE(γ) peak area ratio): 4 µM AA and 16 µM GLA, ratio without effector 2.3 ± 0.1
# How it was run: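 15-LOX-2 (~150 nM final) is preincubated 30 s with the perdeuterated effector in 50 mM ammonium bicarbonate, pH 7.5, with 0.01% PPS detergent in 96-well plates. Turnover uses AA:GLA at 1:4 (20 µM total substrate), kept below 20% conversion. Plates are held at 4° C during HPLC-MS analysis, with products identified by MS/MS. The substrate preference is the 15-HETE/13-HOTrE(γ) peak-area ratio.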
structure (smiles),measurement,setting,value
[2H]C(C([2H])=C([2H])C([2H])(O)C([2H])([2H])C([2H])([2H])C([2H])([2H])C([2H])([2H])C([2H])([2H])[2H])=C([2H])C([2H])([2H])C([2H])([2H])C([2H])([2H])C([2H])([2H])C([2H])([2H])C([2H])([2H])C([2H])([2H])C(=O)O (stereo not drawn) [d30-13-HODE],AA/GLA ratio (15-HETE/13-HOTrE(γ) peak area ratio),10 µM d30-13-HODE,1.4 ± 0.1
same,AA/GLA ratio (15-HETE/13-HOTrE(γ) peak area ratio),20 µM d30-13-HODE,1.1 ± 0.1
same,effect on AA and GLA catalysis,"based on standard curve for AA and GLA products, data not shown","reducing AA catalysis, but not affecting GLA catalysis significantly"
